hIAP act: human IAP activation. P09923. purified human IAP, CDP-Star luminescence, 30 min; active compounds read high; 1 = vehicle-only enzyme, 0 = enzyme-free background. activation factor at 10 µM. 0.16% of 330,000 active. AID 2524;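 active = activation factor of the enzyme at least 2-fold when tested at 20 µM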
Target sequence (P09923 whole entry, looked up): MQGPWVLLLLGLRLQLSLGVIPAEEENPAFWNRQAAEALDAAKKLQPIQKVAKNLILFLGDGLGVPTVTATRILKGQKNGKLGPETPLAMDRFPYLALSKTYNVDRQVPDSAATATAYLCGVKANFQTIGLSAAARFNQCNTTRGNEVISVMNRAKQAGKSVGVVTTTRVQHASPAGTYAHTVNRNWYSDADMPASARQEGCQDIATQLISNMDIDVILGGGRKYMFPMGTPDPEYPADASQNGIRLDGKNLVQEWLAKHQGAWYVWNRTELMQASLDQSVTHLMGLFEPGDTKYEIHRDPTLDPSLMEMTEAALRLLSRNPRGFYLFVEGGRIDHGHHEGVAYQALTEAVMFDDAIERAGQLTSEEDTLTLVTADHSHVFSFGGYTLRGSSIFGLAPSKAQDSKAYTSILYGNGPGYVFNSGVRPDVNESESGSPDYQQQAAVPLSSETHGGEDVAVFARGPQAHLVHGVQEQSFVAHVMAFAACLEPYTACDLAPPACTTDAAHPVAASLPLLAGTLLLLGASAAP
mIAP act: mouse IAP activation; muIAP, CDP-Star luminescence, 30 min; active compounds read high; 1 = vehicle-only enzyme signal, 0 = enzyme-free wells; activation factor at 10 µM; 0.24% of 330,000 active; AID 2805;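 active = activation factor of at least 2 at 20 µM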
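Assay system: mouse IAP enzyme; reagent: chemiluminescent substrate CDP-Star; dosing: test compounds delivered from DMSO solution; schedule: 30 min at room temperature; measured by: luminescence from enzymatic CDP-Star hydrolysis; controls: DMSO-only wells and no-enzyme negative control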
bIAP inhibitor: blocks bovine intestinal alkaline phosphatase activity; purified bovine IAP, CDP-star luminescence, 30 min; inhibition, % at 20 µM; 190,000 tested, under 10 active;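 active = over 50% inhibition of intestinal alkaline phosphatase at 20 µM in the single-dose screen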
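test system = bovine IAP enzyme | medium = DEA buffer 100 mM, pH 9.8, with MgCl2 1.0 mM, ZnCl2 0.02 mM | detection = luminescence | dosing = single compound dose of 20 µM, 2% DMSO final | incubation = 30 min reaction at room temperature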
bIAP act: intestinal alkaline phosphatase (bovine) activation. purified bovine IAP, CDP-star luminescence, 30 min; active compounds read high; fold of DMSO-control signal, blank-subtracted. activation factor at 20 µM. 0.17% of 200,000 active. AID 1016;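 active = activation factor of 2 or more at 20 µM, a signal rise over negative controls twice the positive control's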
hIAP inh: blocks human intestinal alkaline phosphatase; P09923; purified IAP, CDP-Star luminescence, 30 min; inhibition, % at 10 µM; 0.12% of 330,000 active;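 active = inhibition reaching a set limit with compound at 10 µM in the primary screen, cut at about 35% in these data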
mIAP block: mouse IAP inhibition. purified mouse IAP, CDP-Star luminescence, 30 min. inhibition, % at 10 µM. 0.2% of 330,000 active. AID 2806;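 active = inhibition of at least 40% at 10 µM in the primary screen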
Large screens that a line does not name were inactive. In the library only some 0.79% were active in any assay of this set; here they are far more common.

Nc1ncc2c(n1)-c1ccccc1CC2	none
Cc1nn(C)c(C)c1NC(=O)Nc1ccc(Cl)c(Cl)c1	mIAP act 2.14
COc1cc(/C=C/C(=O)OC(C)C(=O)NC2CCCCC2C)cc(Cl)c1OC (configuration not stated)	none (no result: bIAP inhibitor, bIAP act)
Cc1ccc(OCC(=O)N[C@@H](C)c2nnc3ccccn23)cc1C	none (no result: bIAP inhibitor, bIAP act)
O=C(Oc1c(Br)cc([N+](=O)[O-])cc1Br)c1cccnc1	hIAP act 2.3
COc1ccc(C(C)NC(=O)c2ccncc2)cc1 (configuration not stated)	none (no result: bIAP inhibitor, bIAP act)
CC(C)n1c(-c2ccc(N(C)C)cc2)nc2ccccc21	bIAP act 3.4
CCN(CC)CCn1c(NCc2nc3ccccc3n2Cc2ccccc2)nc2ccccc21	bIAP act 2
O=C(CSc1nnc(CCc2nc3ccccc3[nH]2)n1-c1ccccc1)NCc1ccco1	bIAP act 2.5
Cc1cc(C)cc(NC(=S)NCCSc2ccc(Cl)cc2)c1	mIAP act 2.3
CCN(CC)S(=O)(=O)c1ccc(N2CCN(C)CC2)c(NC(=O)Nc2ccc(C)cc2)c1	mIAP act 2.01 (no result: bIAP inhibitor, bIAP act)
Cc1cc(NC(=O)CSc2ncnc3sccc23)no1	none
CCOc1cc2[nH]c(=O)n(CCCC(=O)N(C)Cc3ccccc3)c(=O)c2cc1OCC	none
O=C(O)c1c(Cl)cccc1Cl	none (no result: bIAP inhibitor, bIAP act)
Cc1ccc(OCCCn2c(CO)nc3ccccc32)cc1	bIAP act 6.7
Cc1ccccc1NC1=NC2(CCCC2)N=C(N)N1	none
N#Cc1c(-c2ccccc2)nc(N2CCCCCC2)[nH]c1=O	none
CCOC(=O)c1ccc2c(c1)C1C=CCC1C(C(=O)O)N2 (configuration not stated)	mIAP block 54.6
Cn1nnnc1SCC(=O)NC1CCCC1	none (no result: bIAP inhibitor, bIAP act)
CC(=O)Nc1nc(-c2cccc3ccccc23)cs1	none (no result: bIAP inhibitor, bIAP act)
COc1cccc(CNC(=O)COC(=O)c2ccc(Cl)s2)c1	none (no result: bIAP inhibitor, bIAP act)
CC(=O)OCC(=O)c1c[nH]c2ccccc12	none
O=C(Nc1ccccc1)Nc1cccc2ccccc12	mIAP act 2.89 (no result: bIAP inhibitor, bIAP act)
Cc1cccc(OCCC(=O)N(C)CC(=O)Nc2cccc3ccccc23)c1	none
CCOC(=O)c1ccc(NC(=O)NC2CC3CCC(C2)N3Cc2nnnn2Cc2ccco2)cc1 (configuration not stated)	mIAP act 2.24
FC(F)(F)c1cccc(NC(=S)NC2CCCC2)c1	mIAP act 2.61
Cc1ccc(NC(=O)Nc2ccc3c(c2)N(C)C(=O)CS3)cc1C	mIAP act 3.1
CCOC(=O)c1ccc(NC(=S)NC2CCCC2)cc1	mIAP act 2.2
O=C1/C(=C/c2ccc(F)cc2)SC(=S)N1N1CCOCC1	none (no result: bIAP inhibitor, bIAP act)
CN(C)/C=C/c1oc2ccc(O)cc2c1[N+](=O)[O-]	hIAP inh 46.3
Cc1ccc(CCNC(=O)C2CCC(=O)N(Cc3ccccc3F)C2)o1 (configuration not stated)	none (no result: bIAP inhibitor, bIAP act)
CCN1/C(=C/C=C/c2oc3ccc4ccccc4c3[n+]2CC)Oc2ccc3ccccc3c21	hIAP inh 43.6, mIAP block 47.2
Cc1ccc(C(=O)OCN2C(=O)c3ccccc3C2=O)c(O)c1	none (no result: bIAP inhibitor, bIAP act)
CCCCN(C)CC(O)Cn1cc(/C=C/C(=O)c2ccc(C)cc2)c2ccccc21 (configuration not stated)	none (no result: bIAP inhibitor, bIAP act)
COc1ccc(/C=C/C(=O)NC(=S)Nc2cc([N+](=O)[O-])ccc2O)cc1OC	none
O=C(NCc1ccc2c(c1)OCO2)c1cc(-c2ccccc2)c(N2CCOCC2)s1	none (no result: bIAP inhibitor, bIAP act)
S=C(Nc1ccc(N2CCOCC2)cc1)Nc1ccc2nc(-c3ccco3)c(-c3ccco3)nc2c1	mIAP block 44.7
O=C(Nc1cccc(-c2nc3ccccc3o2)c1)c1ccc(N2C(=O)C3C4C=CC(C4)C3C2=O)cc1 (configuration not stated)	none
COc1ccc(C(C(=O)NC2CCCC2)N(Cc2ccc(F)cc2)C(=O)c2ccn[nH]2)cc1OC (configuration not stated)	bIAP act 2.1
CC(C)(C)c1ccc(NC(=O)Nc2ccc(F)cc2)cc1	mIAP act 2.19
CCOC(=O)CN1NC2(CCCCC2)NC1=S	mIAP block 50.7
COCOc1ccc(C=O)cc1OCOC	none (no result: bIAP inhibitor, bIAP act)
Cc1ccc(C)c(OCCC(=O)Nc2cccc(S(=O)(=O)N3CCCCC3)c2)c1	mIAP act 2 (no result: bIAP inhibitor, bIAP act)
COc1ccc(C(C(=O)NC2CCCC2)N(Cc2ccc(C)cc2)C(=O)c2ccn[nH]2)cc1OC (configuration not stated)	bIAP act 2.7
COc1cccc(Nc2nc(Nc3ccc(Cl)c(C(=O)O)c3)nc(C)c2[N+](=O)[O-])c1	none (no result: bIAP inhibitor, bIAP act)
O=C(O)COc1ccc2c3c(c(=O)oc2c1)CCCC3	none
N#Cc1cc2c(nc1SCc1cccc(Cl)c1)CCCCC2	mIAP block 40.6
CN(C)Cc1ccccc1Sc1cccc2ccccc12	bIAP act 2.3 (no result: hIAP act, mIAP act, hIAP inh, mIAP block)
CC(=O)N1CCN(C(=O)c2ccc(S(=O)(=O)Nc3ccccc3F)cc2)CC1	none (no result: bIAP inhibitor, bIAP act)
COc1ccc(/C=C/C(=O)c2ccc(C)c([N+](=O)[O-])c2)cc1O	none
COc1ccc(C[C@H]2CN3C(=NC[C@H]3Cc3ccccc3)N2CCNC(=O)CCC2CCCCC2)cc1	bIAP act 2.4
O=C1/C(=C/c2ccc(O)c(O)c2)SC(=S)N1Nc1ccccc1	none (no result: hIAP act, mIAP act, bIAP inhibitor, hIAP inh, mIAP block)
CC(C)C[C@@]12C(=O)N(c3cccc(Br)c3)C(=O)N1[C@H](c1ccc(Cl)cc1)[C@@H]1C(=O)N(C3CCCCC3)C(=O)[C@@H]12	mIAP block 46.1 (no result: bIAP inhibitor, bIAP act)
O=C(NCc1ccccc1)Nc1cccc2ccccc12	none
COc1ccc(NC(=O)CN(C)C(=O)c2cc(CN3C(=O)c4ccccc4C3=O)ccc2OC)cc1	none (no result: bIAP inhibitor, bIAP act)
CC(C)c1ccc(NC(=O)C(c2ccc3c(c2)OCO3)N2CCN(C(=O)c3ccco3)CC2)cc1 (configuration not stated)	mIAP act 2.07
COc1ccc(CNC(=O)Nc2cccc3ccccc23)cc1	mIAP act 2.06
CCN1C(=O)[C@@H]2[C@@H](c3ccc(-c4ccc5c(c4)OCO5)c(OC)c3)N3CCC[C@@]3(C(=O)OC)[C@@H]2C1=O	none (no result: bIAP inhibitor, bIAP act)
CC(NC(=O)c1cccc(S(=O)(=O)N2CCN(Cc3ccccc3)CC2)c1)c1ccc(Cl)cc1 (configuration not stated)	none (no result: bIAP inhibitor, bIAP act)
COc1cc(C(O)P(=O)(OCC(C)C)c2ccc(N(C)C)cc2)cc(OC)c1OC (configuration not stated)	none (no result: bIAP inhibitor, bIAP act)
Cc1csc(NC(=O)Nc2cccc(Cl)c2)n1	bIAP act 2.2

Source: PubChem (Sanford-Burnham Center for Chemical Genomics)
